In brackets after ≈: the same amount, converted by molar mass.
Experiments:
Saccharomyces cerevisiae [1] = test: Antifungal activity against Saccharomyces cerevisiae 7 assessed as concentration required to generate kill-zone of 12 mm in diameter; type: functional
Method in brief: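 Mutant S. cerevisiae Sc-7 on an agar-based gel, incubated […] with samples. Kill-zone diameters measured; IC12 (µg/mL) is the concentration giving a 12 mm zone. Standard deviations come from three separate experiments.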

Saccharomyces cerevisiae [2] = test: Antifungal activity against Saccharomyces cerevisiae 1138 assessed as concentration required to generate kill-zone of 12 mm in diameter after 48 hrs; type: functional
Method in brief: (§1)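 Mutant S. cerevisiae strains on an agar-based gel, incubated 48 h with samples. Inhibition zones measured; IC12 (µg/mL) is the concentration producing a 12 mm diameter kill zone. Values with standard deviations come from three separate experiments.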

Saccharomyces cerevisiae [3] = test: Antifungal activity against Saccharomyces cerevisiae 1140 assessed as concentration required to generate kill-zone of 12 mm in diameter after 48 hrs; type: functional; method in brief: as §1
Saccharomyces cerevisiae [4] = test: Antifungal activity against Saccharomyces cerevisiae 1353 assessed as concentration required to generate kill-zone of 12 mm in diameter after 48 hrs
A2780 = test: Cytotoxicity against human A2780 cells; type: functional, cell-based
M109 = test: Cytotoxicity against mouse M109 cells; type: functional, cell-based
Method in brief: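 In vitro antitumor cytotoxicity in murine Madison Lung Carcinoma (M109) cells, run at Bristol-Myers Squibb; value given as IC50 in µg/mL.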

Row | Molecule | Activity (Saccharomyces cerevisiae [1]) [µg/mL] | Activity (Saccharomyces cerevisiae [2]) [µg/mL] | Activity (Saccharomyces cerevisiae [3]) [µg/mL] | Activity (Saccharomyces cerevisiae [4]) [µg/mL] | IC50 (A2780) [µg/mL] | IC50 (M109) [µg/mL]
1 | CCCCCCCCCCCCCCCCCCCC1=CC(=O)C=C(OC)C1=O | >2000 | >2000 | >2000 | >2000 |  | 
2 | CCCCC1=CC(=O)C=C(OC)C1=O | 80 | 220 | 150 | 210 | 3.2 (≈ 16.5 µM) | 
3 | NYSTATIN |  | 14 | 13 |  |  | 
4 | CCC1=CC(=O)C=C(OC)C1=O | 220 | 200 | 140 | 233 |  | 
5 | COC1=CC(=O)C=C(Cc2ccccc2)C1=O | 180 | 460 | 420 | 590 |  | 
6 | CCCCCCCC1=CC(=O)C=C(OC)C1=O | 16 | 120 | 130 | 220 | 7.9 (≈ 33.4 µM) | 10 (≈ 42.3 µM)
7 | CCCCCC1=CC(=O)C=C(OC)C1=O [Primin] | 48 | 240 | 170 | 285 | 2.9 (≈ 13.9 µM) | 10 (≈ 48 µM)
8 | CCCCC(O)C1=CC(=O)C=C(OC)C1=O (centres undefined) | 438 | 536 | 430 | 577 |  | 
9 | COC1=CC(=O)C=C(C)C1=O | 530 | 580 | 630 | 830 |  | 
10 | CCCCCCCCCCC1=CC(=O)C=C(OC)C1=O | 3 | 380 | 380 | 380 |  | 10 (≈ 35.9 µM)
